Residue numbers refer to the chain shown, from its start. Like-named read-outs stand apart in the source and are kept apart here.
Key:
SULT2B1b = conditions: cited from earlier work
SULT2B1b S347D [1] = biological target: T1, SULT2B1b S347D (Homo sapiens, UniProt O00204, S347D); test: Initial-rate 1-HP sulfonation; conditions: for Ki: read-out: Ki 7-DH
T1 sequence (O00204 1-365 S347D): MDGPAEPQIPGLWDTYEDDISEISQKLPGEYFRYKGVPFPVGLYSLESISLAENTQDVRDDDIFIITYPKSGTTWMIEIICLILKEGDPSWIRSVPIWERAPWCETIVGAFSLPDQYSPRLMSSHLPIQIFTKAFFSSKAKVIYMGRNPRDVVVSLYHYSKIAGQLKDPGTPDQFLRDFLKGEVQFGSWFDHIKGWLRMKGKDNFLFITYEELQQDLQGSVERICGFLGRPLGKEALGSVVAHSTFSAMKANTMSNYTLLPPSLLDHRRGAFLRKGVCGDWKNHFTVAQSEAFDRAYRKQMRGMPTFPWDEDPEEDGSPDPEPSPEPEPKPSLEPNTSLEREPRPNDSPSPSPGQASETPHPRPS

SULT2B1b S347D [2] = biological target: T1, SULT2B1b S347D; test: Equilibrium binding via intrinsic fluorescence
How it was run: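 Intrinsic fluorescence titrations of purified His/GST/MBP-tag-cleaved enzyme, excitation 290 nm, in KPO4 (50 mM), pH 7.5, 25 ± 2 °C. […] Triplicate averaged data were fit to a single-site-per-monomer model.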

SULT2B1b, S347D, W98A = biological target: T2, SULT2B1b, S347D, W98A (Homo sapiens, UniProt O00204, S347D/W98A); test: Initial-rate parameters, direct-contact mutant W98A; conditions: read-out: Km PAPS; W98A; saturating 1-HP (100 μM); (−) quercetin
T2 sequence (O00204 1-365 W98A/S347D): T1 sequence (O00204 1-365 S347D) with W98A

SULT2B1b S347D [3] = biological target: T1, SULT2B1b S347D; test: Stopped-flow ligand-binding studies
SULT2B1b, S347D, W13A = biological target: T3, SULT2B1b, S347D, W13A (Homo sapiens, UniProt O00204, S347D/W13A); test: Initial-rate parameters, direct-contact mutant W13A; conditions: read-out: Km PAPS; W13A; saturating 1-HP (100 μM); (−) quercetin
T3 sequence (O00204 1-365 W13A/S347D): T1 sequence (O00204 1-365 S347D) with W13A

SULT2B1b, S347D, Y257A = biological target: T4, SULT2B1b, S347D, Y257A (Homo sapiens, UniProt O00204, S347D/Y257A); test: Initial-rate parameters, direct-contact mutant Y257A; conditions: read-out: Km PAPS; Y257A; saturating 1-HP (100 μM); (−) quercetin
T4 sequence (O00204 1-365 Y257A/S347D): T1 sequence (O00204 1-365 S347D) with Y257A

[4] = system: Oc1ccc2ccc3cccc4ccc1c2c34; test: Initial-rate parameters, non DTNB-reactive scaffold; assay type: biochemical, human; conditions: other: NR; saturating PAPS (300 μM); 25.0 °C
[5] = system: Oc1ccc2ccc3cccc4ccc1c2c34; test: purified protein, by the assay type; conditions: saturating PAPS (300 μM), (−) quercetin, pH 7.5, 25.0 °C
[6] = system: Oc1ccc2ccc3cccc4ccc1c2c34; test: Initial-rate parameters, spin-labeled mutant 21; assay type: biochemical, human; conditions: other: spin label at 21; saturating PAPS (300 μM); 25.0 °C
[7] = system: Oc1ccc2ccc3cccc4ccc1c2c34; test: Initial-rate parameters, spin-labeled mutant 171; assay type: biochemical, human; conditions: other: spin label at 171; saturating PAPS (300 μM); 25.0 °C
[8] = system: Oc1ccc2ccc3cccc4ccc1c2c34; test: Initial-rate parameters, spin-labeled mutant 247; assay type: biochemical, human; conditions: other: spin label at 247; saturating PAPS (300 μM); 25.0 °C

CC(C)CCC[C@@H](C)[C@H]1CC[C@H]2C3=CC=C4C[C@@H](O)CC[C@]4(C)[C@H]3CC[C@]12C [7-DH, 7-dehydrocholesterol]
SULT2B1b substrate (SULT2B1b): neither of which is a SULT2B1b substrate | α (fraction turnover at saturation), 7-DH (SULT2B1b S347D [1]; PAPS 30 μM, 1-HP 100 μM): 0.11 ± 0.02 | Ki (SULT2B1b S347D [1]): 0.11 µM | Ki (SULT2B1b S347D [1]; PAPS 30 μM, 1-HP 100 μM, noncompetitive partial-inhibition model): 0.11 ± 0.007 µM

CC(C)=CCC[C@@H](C)[C@H]1CC[C@H]2[C@@H]3CC=C4C[C@@H](O)CC[C@]4(C)[C@H]3CC[C@]12C [24-DH, 24-dehydrocholesterol]
SULT2B1b substrate (SULT2B1b): neither of which is a SULT2B1b substrate | inhibition of SULT2B1b turnover (SULT2B1b S347D [1]; concentrations as high as 10 μM): does not inhibit

Nc1ncnc2c1ncn2[C@@H]1O[C@H](COP(=O)(O)O)[C@@H](OP(=O)(O)O)[C@H]1O [PAP, 3′-phosphoadenosine 5′-phosphate]
Kd (SULT2B1b S347D [2]): 0.38 µM

Nc1ncnc2c1ncn2[C@@H]1O[C@H](COP(=O)(O)OS(=O)(=O)O)[C@@H](OP(=O)(O)O)[C@H]1O [PAPS, 3′-phosphoadenosine 5′-phosphosulfate]
Km (SULT2B1b, S347D, W98A): 0.31 µM | increase of PAPS affinity (SULT2B1b S347D [2]; at saturating quercetin): 12 fold | koff (SULT2B1b S347D [3]; (−) Quc): 3.0 (0.2) s^−1 | kon (SULT2B1b S347D [3]; (−) Quc): 8.0 (0.3)^1 μM^−1s^−1 | rate constant for release of PAPS (SULT2B1b S347D [3]; absence of quercetin): 3.0 ± 0.2 s⁻¹ | decrease of koff PAPS (SULT2B1b S347D [3]; at saturating quercetin): 14 fold | rate constant for PAPS release (SULT2B1b S347D [3]; at saturating quercetin): 0.22 ± 0.2 s⁻¹ | Kd (SULT2B1b S347D [3]; read-out: Kd PAPS (koff/kon), (−) Quc): 0.38 µM | Km (SULT2B1b, S347D, W13A): 0.36 µM | Km (SULT2B1b, S347D, Y257A): 0.37 µM

SULT2B1b C81S, C225S, C278S, S347D (Homo sapiens; C225S/C278S/C81S/S347D)
Km [4]: 3.5 (0.2) μM | kcat [4]: 3.3 s⁻¹

SULT2B1b S347D (Homo sapiens; S347D)
Km ([5]; other: WT): 3.8 (0.3) μM | kcat ([5]; other: WT): 3.4 s⁻¹

SULT2B1b S347D spin-labeled at residue 21 (Homo sapiens; C225S/C278S/C81S/S21C/S347D)
Km [6]: 4.2 (0.3) μM | kcat [6]: 3.6 s⁻¹

SULT2B1b S347D spin-labeled at residue 171 (Homo sapiens; C225S/C278S/C81S/S347D/T171C)
Km [7]: 4.1 (0.2) μM | kcat [7]: 3 s⁻¹

SULT2B1b S347D spin-labeled at residue 247 (Homo sapiens; C225S/C278S/C81S/S247C/S347D)
Km [8]: 3.6 (0.3) μM | kcat [8]: 3.5 s⁻¹

SULT2B1b, S347D, W13A (Homo sapiens; S347D/W13A)
Km ([5]; other: W13A): 4.2 (0.3) μM

SULT2B1b, S347D, W98A (Homo sapiens; S347D/W98A)
Km ([5]; other: W98A): 3.6 (0.2) μM

SULT2B1b, S347D, Y257A (Homo sapiens; S347D/Y257A)
Km ([5]; other: Y257A): 4.0 (0.3) μM
